Compounds with a hit are over-represented: about 0.48% of the library has one in this group of screens.
ABCB1 block: blocks JC-1 efflux by human ABCB1 transporter; inhibition, % at 6.6 µM; actives 0.067% (n = 190,000); CCRF-Adr cells, flow cytometry; P08183; AID 1326; in the data active = inhibition above about 40%;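 also: 0% = vehicle and 100% = reference inhibitor; higher value means more JC-1 retained so stronger ABCB1 efflux block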
TNAP inh noacc: blocks human TNAP activity with no phosphate acceptor present; P05186; purified TNAP, CDP-star luminescence, 30 min; inhibition, % at 20 µM; actives 0.26% (n = 200,000);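 active = tissue-nonspecific alkaline phosphatase inhibition above about 50% at 20 µM in the single-dose screen, limit read from the data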;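 also: 0% = DMSO negative control and 100% = EDTA positive control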
Target sequence (P05186 whole entry, looked up): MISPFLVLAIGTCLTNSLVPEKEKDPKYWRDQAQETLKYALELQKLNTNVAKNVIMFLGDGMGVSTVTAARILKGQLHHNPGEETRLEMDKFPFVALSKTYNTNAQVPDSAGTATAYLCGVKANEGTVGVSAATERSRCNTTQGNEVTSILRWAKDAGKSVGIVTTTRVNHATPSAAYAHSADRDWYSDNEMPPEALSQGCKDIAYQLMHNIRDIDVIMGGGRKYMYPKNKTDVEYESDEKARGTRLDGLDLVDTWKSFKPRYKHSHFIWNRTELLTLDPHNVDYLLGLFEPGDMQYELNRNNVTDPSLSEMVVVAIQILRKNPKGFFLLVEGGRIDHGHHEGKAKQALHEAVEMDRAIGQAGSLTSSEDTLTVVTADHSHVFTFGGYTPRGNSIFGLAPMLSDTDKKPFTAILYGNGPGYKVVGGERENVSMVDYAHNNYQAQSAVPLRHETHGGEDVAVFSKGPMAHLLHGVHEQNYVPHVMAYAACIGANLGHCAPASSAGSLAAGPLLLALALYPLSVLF
TNAP act hiacc: increases human TNAP activity under high phosphate acceptor concentration; P05186; purified TNAP, CDP-star luminescence, 1 M DEA, 30 min; stronger effect = higher value; 0 = EDTA background, 1 = DMSO-only activity; activation factor at 20 µM; 200,000 tested, under 10 active;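 active = activation factor at least 2 at 20 µM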
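Assay system: human TNAP; Input: enzyme diluted 1/800 final; Reagent: CDP-star luminogenic substrate at 100 µM final; Timing: 30 min, room temperature; Signal: luminescence; Evaluation: TNAP activation factor scaled between EDTA and DMSO control wells.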
TNAP inh hiacc: inhibitors of human TNAP at high phosphate acceptor concentration | purified TNAP, CDP-star luminescence, 1 M DEA | actives 0.03% (n = 200,000) | inhibition, % at 20 µM | P05186;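 active = over 50% inhibition of tissue-nonspecific alkaline phosphatase at 20 µM in the single-dose screen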;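 also: plate controls were DMSO wells for no effect and EDTA-quenched wells as full inhibition for full effect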
ABCG2 inh: human ABCG2 inhibition, ABCB1 as counter-screen. IgMXP3 cells, JC-1 efflux, flow cytometry. inhibition, % at 6.6 µM. actives 0.1% (n = 190,000);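 active = inhibition above 80%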;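 also: 0% = DMSO and 100% = nicardipine control wells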
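Test system: ABCG2 IgMXP3 and barcoded ABCB1 CCRF-Adr cell mix; Schedule: cells with compound and JC-1, 10 min at 25 °C, rotating, no wash; Technique: flow cytometry of retained JC-1 fluorescence; Measure: % inhibition of efflux relative to nicardipine and DMSO; Controls: nicardipine high and DMSO low controls.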
PKD1 inh: PKD1 (human) kinase inhibition; Q15139; PKD1 kinase fluorescence polarization assay; inhibition, % (no concentration beside the values); actives 0.056% (n = 200,000); in the data active = inhibition above about 50%
FP interf 140K: counter-screen for PKD inhibitors: fluorescence polarization interference | inhibition, % at 10 µM | shares compounds with PKD1 inh | AID 1315 | PKD1 FP assay interference counter-screen | 85 tested, under 10 active; call rule not given here
* = called active by the depositor.

SMILES | ABCB1 block | TNAP inh noacc | TNAP act hiacc | TNAP inh hiacc | ABCG2 inh | PKD1 inh | others
CCCCC(=O)N/N=C/c1c(O)n(CC)c(=S)[nH]c1=O | 0 | 87* | 1.1 | -9 | -2 | -1
CCCCC(=O)N/N=C/c1c(O)n(CCc2ccc(OC)c(OC)c2)c(=O)[nH]c1=O | -1 | -59 | 1 | 2 | -2 | 1
Oc1ccc(CC2CC3CCN2CC3)cc1O (stereo not drawn) | -1 | 75* | 0.9 | 7 | -4 | -12
CN1CCN(c2ccccc2N)CC1 | 0 | 4 | 1 | -4 | 5 | 1
CN1C(=O)c2ccccc2NC(=O)C1Cc1ccccc1 (stereo not drawn) | 0 | 62* | 1 | -2 | 0 | 2
COc1cc2c(cc1OC)C(C(=O)N(C)C1CCCCC1)C1CCCCN1C2=O (stereo not drawn) | 2 | -18 | 1 | 0 | -3 | -6
NC(=O)c1cn(C2OC(CO)C(O)C2O)c2ncnc(N)c12 (stereo not drawn) | 0 | -4 | 1 | -1 | 1 | 94* | FP interf 140K=-13
CN(C)c1ccc(/C=C/C=C2/C(=O)NC(=O)N(c3ccccc3)C2=O)cc1 | 0 | 54* | 0.5 | 51* | 0 | -8
O=C(COc1ccccc1F)N1CCN(CCN2C(=O)c3cccc4cccc(c34)C2=O)CC1 | 1 | -1 | 0.9 | 7 | 2 | 1
C=CCN1C(=O)NC(=O)/C(=C/C=C/c2ccccc2)C1=O | -1 | 2 | 1 | -2 | -3 | 4
O=C(N/N=C/c1c(O)n(CCC2=CCCCC2)c(=O)[nH]c1=O)c1ccccc1 | 0 | 67* | 1 | -2 | 1 | -4
CCCCn1c(=O)c(C(=O)Nc2nnc(C(C)C)s2)c(O)c2ccccc21 | 1 | -3 | 1 | -4 | 1 | 7
CN1CCN(c2cccc3c2C(=O)c2ccccc2C3=O)CC1 | 1 | 18 | 0.9 | 12 | 16 | 101* | FP interf 140K=-9
COc1ccc(CN2C(=O)NC(=O)/C(=C/c3ccc([N+](=O)[O-])o3)C2=O)cc1 | -1 | 10 | 0.9 | 14 | -10 | -6
